The record followed here is ChEMBL document CHEMBL3871273, “p-Terphenyl Derivatives from the Endolichenic Fungus Floricola striata” (2016).

≈ marks a conversion by molar mass, not a printed value. Calls of active or inactive are those of the source. No cut-off for these calls is given here.

Holding throughout (assay type): functional
Experiment [1] concerns Candida albicans. The experiment can be described thus: Antifungal activity against Candida albicans SC5314 after 48 hrs by broth microdilution method. The conditions noted are these: SC5314, 48 h. Put shortly:
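C. albicans SC5314 grown overnight, then set at (2−5) × 10^3 cells/mL in RPMI 1640. Compounds added at final 2 to 128 μg/mL, 35 °C for 48 h, following CLSI M27A3. OD600 read on a plate reader. MIC taken as the concentration giving 80% growth reduction.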
A general note: Dilution methods test growth across graded concentrations, often in twofold steps.

Experiment [2] concerns Candida albicans. The experiment can be described thus: Induction of disruption of plasma membrane integrity in Candida albicans assessed as decrease in fluorescence intensity at 8 ug/ml after 3 hrs by DPH-staining based spectrofluorophotometric analysis. The method, boiled down:
(§1)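 Cells at 1 × 10^6/mL in YPD treated 3 h (0, 4, 8, 16, 32 μg/mL; amphotericin B 8 μg/mL as positive control). Fixed in 0.37% formaldehyde 30 min, washed in PBS, freeze-thawed in liquid nitrogen. Stained with 1 μM DPH 45 min at 30 °C, washed. Fluorescence read at ex 350/em 450 nm and expressed as relative fluorescence. Means ± SD.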

Experiment [3] deals with Candida albicans. In words: Fungicidal activity against Candida albicans SC5314 at 16 ug/ml up to 12 hrs by YPD-based colony counting method. Put shortly:
(§2)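 Overnight SC5314 cells washed and resuspended at 1 × 10^6 cells/mL in MOPS-buffered RPMI 1640. Compound added at final 8, 16 and 32 μg/mL, shaken at 30 °C. Aliquots taken at 0, 0.5, 1, 2, 3, 4, 5, 6, 7, 8 and 12 h, washed, diluted and plated on YPD agar for viable colony counts. Means ± SD.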

Experiment [4] relates to Candida albicans. In words: Induction of disruption of plasma membrane integrity in Candida albicans assessed as increase in fluorescence intensity after 3 hrs by propidium iodide-staining based FACS analysis. Put shortly:
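Log-phase C. albicans harvested and suspended in RPMI 1640, then treated 3 h at 30 °C (amphotericin B 8 μg/mL as positive control). Stained with 5 μM propidium iodide for 30 min at room temperature. Cell fluorescence measured by flow cytometry.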
Background: A flow cytometer gives signals particle by particle.

In experiment [5] the test system is Candida albicans. In words: Induction of disruption of plasma membrane integrity in Candida albicans assessed as decrease in fluorescence intensity after 3 hrs by DPH-staining based spectrofluorophotometric analysis. The method, boiled down:
as §1

The subject of experiment [6] is Candida albicans. In words: Fungicidal activity against Candida albicans SC5314 at 32 ug/ml up to 2 hrs by YPD-based colony counting method. The method, boiled down:
as §2

Consider `COC1=C(c2ccccc2)C(=O)C2=C(C1=O)c1ccccc1CO2` [BETULINAN B], for which the MIC80 (in general, an inhibitory concentration at the 80% level, which refers to growth in some studies and to a panel of isolates in others) against Candida albicans [1] was more than 128 µg/mL.
Same read-out and setting: to `Oc1cc(-c2ccccc2)c(O)c2c1-c1ccccc1CO2` belongs more than 128 µg/mL; to `COC1(OC)C2C(=O)C=C(c3ccccc3)C1(O)Oc1ccc(O)cc12` (stereo not drawn), more than 128 µg/mL.
The same measure, in the same setting: to `COC1=C(c2cc(O)ccc2O)C(=O)C=C(c2ccccc2)C1=O` belongs 64 µg/mL (≈ 199 µM).
For `COC1=C(c2ccccc2)C(=O)c2oc3ccccc3c2C1=O`, the MIC80 against Candida albicans [1] is more than 128 µg/mL.
The same measure, in the same setting: to `O=C1C=C(c2ccccc2)C(=O)C2=C1c1ccccc1CO2` belongs more than 128 µg/mL.
Regarding `C[C@@H]1[C@H](O)[C@@H](C)/C=C/C=C/C=C/C=C/C=C/C=C/C=C/[C@H](O[C@@H]2O[C@H](C)[C@@H](O)[C@H](N)[C@@H]2O)C[C@@H]2O[C@](O)(C[C@@H](O)C[C@@H](O)[C@H](O)CC[C@@H](O)C[C@@H](O)CC(=O)O[C@H]1C)C[C@H](O)[C@H]2C(=O)O`, the result in the experiment with Candida albicans [2] was Active.
Compound `COc1c(O)c(-c2ccccc2)cc(O)c1-c1cc(O)ccc1O` registered an MIC80 in the experiment with Candida albicans [1] of 64 µg/mL (≈ 197 µM).
On the same count and under the same terms, the figure for `COC1=C(c2ccccc2)C(=O)C=C(c2ccccc2)C1=O` [BETULINAN C] is more than 128 µg/mL; for `COc1c(O)c(-c2ccccc2)cc(O)c1-c1ccccc1` it is more than 128 µg/mL; for `COC1=C(c2ccc(O)cc2)C(=O)C=C(c2ccccc2)C1=O` it is 8 µg/mL (≈ 26.1 µM).
Still for that read-out and setting: to `COC12Oc3ccc(O)cc3C1(O)C(=O)C=C(c1ccccc1)C2=O` (stereo not drawn) belongs more than 128 µg/mL.
The same measure, in the same setting: the figure for `COc1c(O)c(-c2ccccc2)cc(O)c1-c1ccc(O)cc1` is 16 µg/mL (≈ 51.9 µM).
Consider `COC1=C(c2ccccc2O)C(=O)C=C(c2ccccc2)C1=O`, for which the Activity in the experiment with Candida albicans [3] is 99.8%; with Candida albicans [4] it was “Dose-dependent effect”; with Candida albicans [5], “Dose-dependent effect”. Also, in the experiment with Candida albicans [6], the outcome was Active. In the experiment on Candida albicans [1], this compound had an MIC80 of 8 µg/mL (≈ 26.1 µM).
